# Screen size: about 310,000 compounds; about 1,100 (0.35%) were called active.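 The calls were made as follows: active = fluorescence ratio B-score, a plate-corrected score, at least three library SD, with initial intensity B-score within 5 SD; inactive = the rest.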 What follows is part of a selection rich in actives, with near analogues and random picks from the rest.
# Target: Potassium voltage-gated channel subfamily KQT member 1 (Homo sapiens) (UniProt P51787)
# Test: human KCNQ1 current enhancers – cell-based, thallium flux, high-throughput, primary screen (AID 2648)
# Conditions: CHO-K1 KCNQ1, thallium flux FluxOR fluorescence, at 10 µM; hits give high values
# How it was run: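 Assay system: CHO-K1 cells stably expressing KCNQ1; Medium: assay buffer with matched DMSO; Also added: K+/Tl+ depolarizing stimulus; Dosing: single dose; Timing: dye 90 min, compound 20 min, room temperature; Measured by: kinetic FluxOR thallium fluorescence, 10-s 1-Hz baseline, 110-s post-stimulus read; Read-out: peak-minus-minimum fluorescence over initial fluorescence, negative-control normalized, B-scored.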
# Chain of Potassium voltage-gated channel subfamily KQT member 1 (Homo sapiens) (P51787 whole entry, looked up): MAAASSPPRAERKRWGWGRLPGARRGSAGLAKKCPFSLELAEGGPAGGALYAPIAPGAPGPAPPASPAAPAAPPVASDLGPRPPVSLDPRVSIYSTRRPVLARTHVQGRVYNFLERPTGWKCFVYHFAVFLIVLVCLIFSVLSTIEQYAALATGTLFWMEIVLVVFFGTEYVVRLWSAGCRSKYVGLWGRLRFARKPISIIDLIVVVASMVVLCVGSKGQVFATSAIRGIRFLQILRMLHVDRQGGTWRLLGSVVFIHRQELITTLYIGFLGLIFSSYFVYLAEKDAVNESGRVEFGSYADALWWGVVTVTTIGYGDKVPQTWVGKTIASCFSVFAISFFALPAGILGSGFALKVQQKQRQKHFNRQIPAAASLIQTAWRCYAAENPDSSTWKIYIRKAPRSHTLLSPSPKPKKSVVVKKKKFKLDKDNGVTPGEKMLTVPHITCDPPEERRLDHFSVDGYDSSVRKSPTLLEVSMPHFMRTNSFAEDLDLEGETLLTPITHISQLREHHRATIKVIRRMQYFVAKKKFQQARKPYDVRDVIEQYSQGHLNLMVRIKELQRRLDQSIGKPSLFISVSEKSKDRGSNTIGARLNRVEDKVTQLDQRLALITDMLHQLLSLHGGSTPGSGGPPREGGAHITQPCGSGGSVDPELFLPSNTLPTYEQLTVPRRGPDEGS
row,Compound,B-score
1,CC1CCN(S(=O)(=O)c2ccc3c(ccn3CC(=O)O)c2)CC1,inactive
2,Cc1ccc(NC(=O)c2cc3ccccc3o2)cc1,inactive
3,Cc1cccc(-n2c(C)cc(/C=N\NC(=O)c3cccs3)c2C)c1,inactive
4,Cc1cccc(NC(=O)c2cccnc2Cl)n1,inactive
5,OC(CNCc1ccc(Cl)c(Cl)c1)c1ccccc1 (stereo not drawn),inactive
6,C/C(=N\NC(=S)Nc1ccc(C)cc1)c1cc2ccccc2o1,28 (active)
7,O=C(Oc1c(-c2ccco2)oc2ccccc2c1=O)c1cccnc1,15 (active)
8,O=C(Cn1cncn1)N/N=C/c1c2ccccc2cc2ccccc12,inactive
9,c1ccc2c(c1)OCC(CNc1ncnc3nc[nH]c13)O2 (stereo not drawn),8 (active)
10,NC(=O)Cc1ccc2c(c1)[nH]c1ccccc12,inactive
11,Cc1cccc(-c2nc3ccccc3c(=O)n2NC(=O)Cc2ccc(Cl)cc2)c1,inactive
12,Cc1cccc(C(=O)NC(=S)N(C)C2CCCCC2)c1,16 (active)
13,Cc1cccc(OCC(=O)NC(=S)Nc2ccccc2N2CCOCC2)c1,inactive
14,Cc1ccc(OCC(=O)NCCCNC(=O)c2ccco2)cc1C,inactive
15,CCC1(C)Cc2c(sc3nc(SC)[nH]c(=O)c23)CO1 (stereo not drawn),inactive
16,Cc1ccc(OS(=O)(=O)c2ccc(-c3csc(C)n3)s2)c(C)c1,inactive
17,COc1ccccc1OCc1nc2ccccc2s1,inactive
18,Cc1cccc2sc(N(CCCN(C)C)C(=O)CCS(=O)(=O)c3ccccc3)nc12,30 (active)
19,Cc1[nH][nH]c(=O)c1C(c1ccc(-c2ccc(Cl)cc2)o1)c1c(C)[nH][nH]c1=O,25 (active)
20,O=C(O)C1CCCN1S(=O)(=O)c1ccc(Br)cc1 (stereo not drawn),inactive
21,COc1ccc(C(=O)NC(=S)NC2CCCCC2)cc1,inactive
22,CCN(CC)CCn1c(=S)[nH]c2ncccc2c1=O,inactive
23,CCOc1cc(C)c(S(=O)(=O)NCc2ccccn2)cc1C,inactive
24,CCC1(C)Cc2c(sc3nc4n(c(=O)c23)CCCS4)CO1 (stereo not drawn),inactive
25,N#CCc1ccc(OC(=O)c2cccnc2)cc1,inactive

row,Compound,B-score
1,CCNC(=S)Nc1ccc(OC(F)(F)F)cc1,inactive
2,Cc1cc(C)nc(N2CCC(C(=O)Nc3ccc4c(c3)OCCO4)CC2)n1,inactive
3,O=C(N1CCOCC1)N1CCOCC1,inactive
4,CCn1c(O)c(N=NC(=O)c2cccc(S(=O)(=O)N3CCCCC3)c2)c2ccccc21,inactive
5,O=C1CCCc2c1nc(-c1cccc(Cl)c1)n2O,inactive
6,COc1cccc(NC(=S)NCc2ccccn2)c1,inactive
7,CCOC(=O)c1c(NC(=O)C2(C)Cc3ccccc3C(=O)O2)sc2c1CCCC2 (stereo not drawn),inactive
8,O=C(CSc1nncn1-c1cccnc1)N1CCOCC1,inactive
9,CC(=O)NS(=O)(=O)c1ccc(NC(=O)/C=C/c2ccccc2Cl)cc1,inactive
10,Cc1ccc(S(=O)(=O)Nc2ccc3ncccc3c2)cc1,inactive
11,CN(C(=O)c1c(Cl)cnn1C)C12CC3CC(CC(C3)C1)C2,inactive
12,O=C(NC1=NCCS1)[C@H](Cc1ccccc1)N1C(=O)c2ccccc2C1=O,inactive
13,CC(Oc1ccc2ccccc2c1)C(=O)NNC(=S)NC(=O)c1ccco1 (stereo not drawn),38 (active)
14,COc1ccc(C(=O)NNC(=S)NC(=O)c2ccccc2[N+](=O)[O-])cc1,inactive
15,Clc1ccc(C[n+]2cc(-c3ccc(Cl)cc3)n3c2CCC3)cc1,inactive
16,Cc1ccc(C(=O)CN2C(=O)NC3(CCc4ccccc43)C2=O)c(C)c1 (stereo not drawn),inactive
17,O=C(NCCN1CCOCC1)[C@H](Cc1ccccc1)N1C(=O)c2ccccc2C1=O,11 (active)
18,COC(=O)c1sc(NC(=O)c2csc3c2CCCC3)nc1C,inactive
19,COc1ccc(CC(=O)n2nc(-c3cccnc3)nc2N)cc1,inactive
20,Cn1c2ccccc2c2cc(/C=C(\NC(=O)c3ccccc3)C(=O)NCC(=O)O)ccc21,inactive
21,S=C(NCC1COc2ccccc2O1)Nc1ccc(Br)cc1 (stereo not drawn),inactive
22,CC(Oc1cccc(Cl)c1)C(=O)Nc1ccc(S(=O)(=O)Nc2ncccn2)cc1 (stereo not drawn),inactive
23,COc1cc(NS(=O)(=O)c2ccc3ccccc3c2)c2ncccc2c1,14 (active)
24,CC1CCN(C(=O)c2ccc(S(=O)(=O)Cc3cc(F)ccc3F)c([N+](=O)[O-])c2)CC1,inactive
25,CN1CCN(S(=O)(=O)c2ccc(NC(=S)NC(=O)C3CC3)cc2)CC1,inactive

row,Compound,B-score
1,Cc1ccc(C(=O)NC(=S)Nc2ccccc2C)cc1,inactive
2,CCOC(=O)c1sc(=S)n2c1[nH]c(=O)c1ccc(C(=O)OC)cc12,59 (active)
3,O=C(Nc1ccccc1)c1cc2ccccc2[nH]1,inactive
4,c1ccc(-c2cc3c(NCC4COc5ccccc5O4)ncnc3s2)cc1 (stereo not drawn),inactive
5,CN1CCCN(C(=O)C2CCCCC2)CC1,inactive
6,CCCOc1ccc(C(=O)C(CCC(CNCC)C(=O)c2ccc(OCCC)cc2)CNCC)cc1 (stereo not drawn),inactive
7,CN(C)CCCn1c(=O)n(Cc2ccccc2)c(=O)c2c3c(sc21)CCCCC3,inactive
8,Cc1cc(C)c(C#N)c(SCC(=O)NN2CC(=O)N(c3ccccc3F)CC2=O)n1,inactive
9,CCCc1ccc(OCC(=O)NNC(=S)NC(=O)c2ccco2)cc1,10 (active)
10,CCn1c(O)c(N=NC2=NC(=O)CS2)c2cc(C)ccc21,11 (active)
11,CC(C)(C)C1CCc2c(sc3nc(SCC(N)=O)nc(N)c23)C1 (stereo not drawn),inactive
12,Cn1nnnc1-c1cc(Cl)cc(Cl)c1,inactive
13,COCCNC(=O)CCCN1C(=O)c2ccccc2Sc2ncccc21,inactive
14,COc1cc(C(=O)NCC(=O)NCCSc2ccc(Br)cc2)cc(OC)c1OC,inactive
15,O=C(Nc1ccc(CN2CCOCC2)cc1)c1cc(Cl)ccc1Cl,inactive
16,Cc1cc(=O)oc2c(C)c(OCC(=O)NCCN3CCOCC3)ccc12,inactive
17,COc1ccc(-n2c(-c3ccc(OC)c(OC)c3)n[nH]c2=S)cc1,inactive
18,O=C(NCCc1ccco1)C(=O)NCCC1CCCCN1S(=O)(=O)c1ccccc1 (stereo not drawn),inactive
19,O=c1c2cc(Br)ccc2nc(-c2cccc(Cl)c2)n1O,89 (active)
20,O=C(CCN1C(=O)c2ccccc2C1=O)NCCN1CCOCC1,inactive
21,S=c1ccc2ccccc2[nH]1,inactive
22,Cc1cc2occ(CC(=O)NNC(=O)c3ccccc3F)c2cc1C,inactive
23,CCn1c(=S)[nH]c2sc3c(c2c1=O)CCCCC3,92 (active)

# From PubChem BioAssay AID2648 (Johns Hopkins Ion Channel Center, 2010)
